Results taken from ChEMBL document CHEMBL1153742, “Cytotoxic constituents of the lichen Diploicia canescens” (J Nat Prod, 2009).

Key:
Assay type in all cases: functional, cell-based
B16 [1] = assay: Cytotoxicity against mouse B16 cells after 72 hrs by MTT assay; details: B16, 72 h
Method in brief: (§1)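 B16 melanoma cells were seeded at 15 000 cells/mL in RPMI 1640 with 5% FCS, and after 5 h the medium was switched to RPMI with 1% FCS. Serial dilutions from 0.25 to 100 µM were added on days 1, 2 and 3. Cells were incubated at 37 °C in 10% CO2 for 72 h, and viability was read by MTT on day 4. Each concentration ran in triplicate wells, and each experiment was repeated at least three times.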

HaCaT = assay: Cytotoxicity against human HaCaT cells after 72 hrs by MTT assay
Method in brief: as §1, with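 “HaCaT keratinocytes” for “B16 melanoma cells”, “25” for “15”, “DMEM” for “RPMI 1640”, “10%” for “5%”, “reduced-serum DMEM.” for “RPMI with 1% FCS.”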

B16 [2] = assay: Cytotoxicity against mouse B16 cells after 48 hrs by MTT assay; details: B16, 48 h
Method in brief: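 Mouse B16 melanoma cells were seeded at 30 000 cells/mL in RPMI 1640 with 10% FCS on day 0. Compound dilutions were added on day 1. Cells were incubated at 37 °C under 10% CO2, and growth and viability were read by MTT after 48 h. IC50 was derived from at least three independent experiments, with three wells per concentration.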

Row | SMILES | IC50 (B16 [1]) | IC50 (HaCaT) | IC50 (B16 [2])
1 | COC(=O)c1c(Oc2c(C)c(Cl)c(OC)c(Cl)c2O)cc(OC)c(Cl)c1C [BUELLIN] | 250 nM | > 10000 nM | –
2 | COc1c(Cl)c(C)c2c(c1Cl)OC(=O)c1c(cc(O)c(Cl)c1C)O2 [DECHLORODEPLOICIN] | 1700 nM | 4300 nM | –
3 | COc1c(Cl)c(C)c2c(c1Cl)OC(=O)c1c(C)c(Cl)c(O)c(Cl)c1O2 [DIPLOICIN] | 4000 nM | > 10000 nM | –
4 | COc1cc([C@@H]2c3cc4c(cc3[C@@H](O[C@@H]3O[C@@H]5CO[C@@H](C)O[C@H]5[C@H](O)[C@H]3O)[C@H]3COC(=O)[C@H]23)OCO4)cc(OC)c1O [ETOPOSIDE] | 280 nM | 550 nM | –
5 | COc1cc2c(c(C)c1Cl)Oc1cc(OC)c(Cl)c(C)c1C(=O)O2 [SCENSIDIN] | 400 nM | 6100 nM | –
6 | COC(=O)[C@@]12Oc3ccc(-c4ccc5c(c4O)C(=O)C4=C(O)C[C@H](C)[C@H](O)[C@]4(C(=O)OC)O5)c(O)c3C(=O)C1=C(O)C[C@H](C)[C@@H]2O [SECALONIC ACID B] | – | > 10000 nM | 2800 nM
7 | COC(=O)[C@@]12Oc3ccc(-c4ccc5c(c4O)C(O)C4=C(O)C[C@H](C)[C@@H](O)[C@]4(C(=O)OC)O5)c(O)c3C(=O)C1=C(O)C[C@H](C)[C@H]2O (some centres undefined) [SECALONIC ACID D] | – | 3700 nM | 280 nM
